Measured values reported in ChEMBL document CHEMBL4038329, “Side-Chain Modified Ergosterol and Stigmasterol Derivatives as Liver X Receptor Agonists” (J Med Chem, 2017).
Calls of active or inactive are those of the source. The rule behind the calls is not given here.

Experiments:
[1] = biological target: T1, Oxysterols receptor LXR-alpha (Homo sapiens) (UniProt Q13133); assay: Activation of GAL4 fused human LXR alpha expressed in HEK293 cells after 24 hrs by luciferase reporter gene assay relative to 22R-HC; type: cell-based
T1 sequence (whole entry): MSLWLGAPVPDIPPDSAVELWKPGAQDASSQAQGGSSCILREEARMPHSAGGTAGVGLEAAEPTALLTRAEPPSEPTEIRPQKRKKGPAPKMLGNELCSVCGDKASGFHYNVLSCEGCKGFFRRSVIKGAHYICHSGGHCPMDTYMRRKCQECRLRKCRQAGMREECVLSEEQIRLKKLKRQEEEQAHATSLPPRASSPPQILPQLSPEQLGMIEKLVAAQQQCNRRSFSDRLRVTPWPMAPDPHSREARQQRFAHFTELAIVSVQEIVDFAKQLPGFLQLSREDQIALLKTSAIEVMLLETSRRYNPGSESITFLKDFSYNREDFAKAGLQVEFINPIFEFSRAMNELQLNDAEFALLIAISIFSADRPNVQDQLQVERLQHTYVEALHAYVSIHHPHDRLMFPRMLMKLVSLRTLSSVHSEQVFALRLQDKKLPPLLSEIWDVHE
Procedure, shortened: (§1)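 HEK293 cells carrying the Gal4-LXR-α or Gal4-LXR-β chimera plus the pMH100X4-TK-luc and Renilla reporters. Treatment started 6 h post-transfection and ran 24 h. Dual luciferase read-out. Efficacy is given as % of the response to 8 μM 22R-HC, ± SD, from three to five independent experiments.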

[2] = biological target: T2, Oxysterols receptor LXR-beta (Homo sapiens) (UniProt P55055); assay: Activation of GAL4 fused human LXR beta expressed in HEK293 cells after 24 hrs by luciferase reporter gene assay relative to 22R-HC; type: cell-based; procedure, shortened: as §1
T2 sequence (whole entry): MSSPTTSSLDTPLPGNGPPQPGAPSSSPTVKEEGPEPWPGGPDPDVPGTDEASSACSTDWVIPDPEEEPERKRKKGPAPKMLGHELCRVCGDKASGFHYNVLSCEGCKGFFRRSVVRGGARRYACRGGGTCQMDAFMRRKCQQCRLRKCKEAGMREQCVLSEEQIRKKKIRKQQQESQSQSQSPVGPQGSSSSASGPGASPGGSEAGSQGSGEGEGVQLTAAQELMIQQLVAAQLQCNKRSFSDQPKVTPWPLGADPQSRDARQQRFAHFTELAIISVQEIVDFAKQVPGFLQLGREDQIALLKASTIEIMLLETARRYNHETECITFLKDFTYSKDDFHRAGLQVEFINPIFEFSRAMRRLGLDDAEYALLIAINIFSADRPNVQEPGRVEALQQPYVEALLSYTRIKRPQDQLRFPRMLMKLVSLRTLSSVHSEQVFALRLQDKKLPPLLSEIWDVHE

[3] = Agonist activity at LXR in human HepG2 cells assessed as upregulation of FASN mRNA levels at 10 uM after 6 hrs by qPCR analysis; type: cell-based
Procedure, shortened: (§2)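 HepG2 cells treated with ligand (10 μM). Total RNA was extracted with TRIZOL; 2 µg was reverse-transcribed (1 h, 42 °C). SREBP1c, FASN and SCD1 transcripts were measured by qPCR. Mean ± SD of three biological samples; ANOVA with Dunnett's test.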

[4] = Agonist activity at LXR in human HepG2 cells assessed as upregulation of SREBP1c mRNA levels at 10 uM after 6 hrs by qPCR analysis; type: cell-based; procedure, shortened: as §2
[5] = Agonist activity at LXR in human U937 cells assessed as upregulation of SCD1 mRNA levels at 10 uM after 6 hrs by qPCR analysis relative to control; type: cell-based; conditions: for Activity: human, 6 h, 10 µM; for fold induction at 10 µM: Homo sapiens, U-937, 6 h, read-out: FC
Procedure, shortened: (§3)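 U937 cells, 3x10⁶ in 10 ml RPMI with 10% FBS, differentiated with PMA 10 ng/ml for 72 h at 37 °C, then treated with ligand (10 μM) for 6 h. Total RNA was isolated with TRIZOL; 2 µg was reverse-transcribed for 1 h at 42 °C. Transcripts were measured by qPCR. Mean ± SD of three biological samples; ANOVA with Dunnett's test.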

[6] = Agonist activity at LXR in human U937 cells assessed as upregulation of SREBP1c mRNA levels at 10 uM after 6 hrs by qPCR analysis; type: cell-based; procedure, shortened: as §3
[7] = Agonist activity at LXR in human U937 cells assessed as upregulation of FASN mRNA levels at 10 uM after 6 hrs by qPCR analysis; type: cell-based; procedure, shortened: as §3
Homo sapiens [8] = species on record: Homo sapiens; assay: Agonist activity at LXR in human U937 cells assessed as upregulation of ABCA1 mRNA levels at 10 uM after 6 hrs by qPCR analysis; type: cell-based; procedure, shortened: as §3
Homo sapiens [9] = species on record: Homo sapiens; assay: Agonist activity at LXR in human U937 cells assessed as downregulation of LPS-induced TNFalpha mRNA expression at 10 uM after 6 hrs by qPCR analysis; type: cell-based
Procedure, shortened: (§4)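 PMA-differentiated U937 cells (10 ng/ml PMA, 72 h) were given LPS 100 ng/ml together with compound (10 μM) for 6 h. CCL2 and TNFα mRNA were measured by qPCR after TRIZOL RNA extraction and reverse transcription. Three biological samples per group, mean ± SD.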

[10] = Agonist activity at LXR in human HepG2 cells assessed as upregulation of SCD1 mRNA levels at 10 uM after 6 hrs by qPCR analysis; type: cell-based; procedure, shortened: as §2
HEK293 = assay: Activation of GAL4 fused human RXR expressed in HEK293 cells at 10 uM after 24 hrs by luciferase reporter gene assay
[11] = biological target: T3, Peroxisome proliferator-activated receptor gamma (Homo sapiens) (UniProt P37231); assay: Activation of GAL4 fused human PPARgamma expressed in HEK293 cells at 10 uM after 24 hrs by luciferase reporter gene assay
T3 sequence (whole entry): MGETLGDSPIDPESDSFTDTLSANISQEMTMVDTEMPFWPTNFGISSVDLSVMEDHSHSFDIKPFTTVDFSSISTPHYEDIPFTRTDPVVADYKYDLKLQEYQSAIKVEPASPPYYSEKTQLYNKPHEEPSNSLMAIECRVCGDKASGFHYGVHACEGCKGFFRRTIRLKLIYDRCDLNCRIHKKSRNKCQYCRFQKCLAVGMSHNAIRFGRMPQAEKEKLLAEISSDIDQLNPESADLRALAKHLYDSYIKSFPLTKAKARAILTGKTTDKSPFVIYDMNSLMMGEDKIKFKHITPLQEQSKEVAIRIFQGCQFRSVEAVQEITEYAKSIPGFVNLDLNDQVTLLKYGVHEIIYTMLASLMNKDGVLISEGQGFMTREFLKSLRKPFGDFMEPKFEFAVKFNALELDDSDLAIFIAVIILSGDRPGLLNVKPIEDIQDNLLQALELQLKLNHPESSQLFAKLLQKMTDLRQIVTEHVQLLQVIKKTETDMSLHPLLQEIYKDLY

[12] = biological target: T4, Oxysterols receptor LXR-beta (Homo sapiens, UniProt P55055); assay: Activation of GAL4 fused human LXR beta expressed in HEK293 cells after 24 hrs by luciferase reporter gene assay; type: cell-based
T4 sequence (P55055 whole entry): T2 sequence (whole entry)
Procedure, shortened: (§5)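 HEK293 cells (4x10⁴/well), grown in DMEM with 10% FBS at 37 °C under 5% CO₂, transiently co-transfected with pMH100X4-TK-luc, Renilla and the Gal4-LXR-α or Gal4-LXR-β plasmid. Dosing began 6 h after transfection and lasted 24 h, at 32, 16, 8, 4, 2 and 1 μM. Dual luciferase read-out. EC50 came from dose-response curves, averaged over three to five independent experiments, ± SD.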

Homo sapiens [13] = species on record: Homo sapiens; assay: Agonist activity at LXR in human U937 cells assessed as downregulation of LPS-induced CCL2 mRNA expression at 10 uM after 6 hrs by qPCR analysis; type: cell-based; procedure, shortened: as §4
[14] = biological target: T5, Oxysterols receptor LXR-alpha (Homo sapiens, UniProt Q13133); assay: Activation of GAL4 fused human LXR alpha expressed in HEK293 cells after 24 hrs by luciferase reporter gene assay; type: cell-based; procedure, shortened: as §5
T5 sequence (Q13133 whole entry): T1 sequence (whole entry)

SMILES	Efficacy [1] [%]	Efficacy [2] [%]	Activity [3]	Activity [4]	Activity [5]	Activity [6]	Activity [7]	Activity (Homo sapiens [8])	Activity (Homo sapiens [9])	Activity [10]	Activity (HEK293)	Activity [11]	EC50 [12]	fold induction at 10 µM [5]	Activity (Homo sapiens [13])	EC50 [14]
CC[C@@H](C(C)C)[C@H]1O[C@@H]1[C@@H](C)[C@H]1CC[C@H]2[C@@H]3CC=C4C[C@@H](O)CC[C@]4(C)[C@H]3CC[C@]12C	489	142	Not Active	Active	Not Active	Not Active	Not Active	Active	Active	Not Active	inactive	inactive				
CC(C)[C@@H](C)CC(=O)[C@@H](C)[C@H]1CC[C@H]2C3=CC=C4C[C@@H](O)CC[C@]4(C)[C@H]3CC[C@]12C	70.2		Not Active	Not Active	Not Active	Not Active	Not Active	Active		Not Active	inactive	inactive	Not Active			
CC[C@@H](C(C)C)[C@@H]1O[C@H]1[C@@H](C)[C@H]1CC[C@H]2[C@@H]3CC=C4C[C@@H](O)CC[C@]4(C)[C@H]3CC[C@]12C	56.8	36.3	Not Active	Not Active	Not Active	Not Active	Not Active	Active		Not Active	inactive	inactive				
CC(C)[C@@H](C)[C@@H]1O[C@H]1[C@@H](C)[C@H]1CC[C@H]2C3=CC=C4C[C@@H](O)CC[C@]4(C)[C@H]3CC[C@]12C	51.7	48.5	Not Active	Active		Not Active	Not Active	Active		Not Active	inactive	inactive		< 2	Active	
CC[C@@H](C(C)C)[C@H](O)C[C@@H](C)[C@H]1CC[C@H]2[C@@H]3CC=C4C[C@@H](O)CC[C@]4(C)[C@H]3CC[C@]12C			Not Active	Not Active	Not Active	Not Active	Not Active	Active	Active	Not Active	inactive	inactive			Active	
O=S(=O)(c1ccccc1)N(CC(F)(F)F)c1ccc(C(O)(C(F)(F)F)C(F)(F)F)cc1 [T091317]			Not Active	Not Active	Not Active	Active	Not Active	Active		Not Active					Active	
CC[C@H](C(=O)C[C@@H](C)[C@H]1CC[C@H]2[C@@H]3CC=C4C[C@@H](O)CC[C@]4(C)[C@H]3CC[C@]12C)C(C)C	12.4	46.4	Not Active	Not Active		Not Active	Not Active	Active	Active	Not Active	inactive	inactive		< 2		
CC(C)[C@@H](C)C(=O)C[C@@H](C)[C@H]1CC[C@H]2C3=CC=C4C[C@@H](O)CC[C@]4(C)[C@H]3CC[C@]12C	151		Not Active	Not Active	Not Active	Not Active	Not Active	Active		Not Active	inactive	inactive	Not Active			
CC[C@H](CC(=O)[C@@H](C)[C@H]1CC[C@H]2[C@@H]3CC=C4C[C@@H](O)CC[C@]4(C)[C@H]3CC[C@]12C)C(C)C													Not Active			Not Active
CC(C)[C@@H](C)[C@H](O)C[C@@H](C)[C@H]1CC[C@H]2C3=CC=C4C[C@@H](O)CC[C@]4(C)[C@H]3CC[C@]12C	63.9		Not Active	Not Active	Not Active	Not Active	Not Active	Active		Not Active	inactive	inactive	Not Active			
